STAT3 blocker = reduces IL-6 driven STAT3 reporter signal; U3A cells, IL-6 STAT3-luciferase reporter, luminescence; host cell line lacks STAT1; inhibition, % at 5.5 µM; 190,000 compounds, 0.89% hits; AID 862;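 active means inhibition above the mean inhibition across all screened compounds plus 3 SD, cut at about 44% in these data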;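 further: 0% = DMSO only wells and 100% = 100 µM nifuroxazide control wells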
STAT1 blocker = STAT1 signaling inhibition | NIH 3T3 STAT1-luciferase reporter, IFN-gamma, luminescence | AID 920 | inhibition, % at 5.5 µM | 200,000 compounds, 0.35% hits;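 active means inhibition above a set limit, the mean inhibition across all tested compounds plus 3 SD, cut at about 34% in these data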;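 further: 0% = IFN-gamma with DMSO and 100% = IFN-gamma with 300 µM nifuroxazide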
NF-kB neuron act = NF-kB expression increase, human neuronal cells | NF-kB reporter expression; hits give high values | fold change at 12.5 µM | 190,000 compounds, 1.6% hits; in the data active means fold change above about 3.3
APP 5'UTR act = activates APP 5'UTR luciferase reporter. SH-SY5Y APP 5'UTR luciferase reporter, luminescence; zero percent = DMSO vehicle wells. activation, % at 2 µM. 190,000 compounds, 1% hits. AID 1276;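 active means activation above a set limit, based on mean plus 3 SD of controls, cut at about 140% in these data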
STAT3 act = increases IL-6 driven STAT3 reporter signal. AID 871. U3A cells, IL-6 STAT3-luciferase reporter, luminescence; 100% = signal with IL-6 EC80 alone. 190,000 compounds, 0.91% hits. activation (% of control), % at 5.6 µM;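 active means activation above the screen-wide mean of compound activation plus 3 SD, cut at about 130% in these data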;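 further: 0% = background luminescence of wells with medium and substrate only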
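Test system: STAT3-luciferase reporter U3A cells; Detection: reporter luminescence signal; Times: 1 h compound pre-exposure, 6 h IL-6 stimulation, 37 °C; Benchmarks: IL-6-only high control; Also added: IL-6 stimulus at 33 ng/mL final.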
STAT1 activator = increases IFN-gamma driven STAT1 reporter signal; activation (% of control), % at 5.5 µM; 200,000 compounds, 2.6% hits; NIH 3T3 STAT1-luciferase reporter, luminescence; 100% = IFN-gamma alone, no compound; AID 932;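 active means activation above the screen-wide mean activation plus 3 SD, cut at about 130% in these data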;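 further: raw ratio to IFN-gamma control signal so 100% means no change and 0% no light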
* hit, by the source's call; x = not tested or not shown. Rows were chosen to be rich in hits. Some 5.1% of all compounds tested hit in one or more screens of this group.

SMILES | STAT3 blocker | STAT1 blocker | NF-kB neuron act | APP 5'UTR act | STAT3 act | STAT1 activator
Cc1c(Cl)c([N+](=O)[O-])nn1CC(=O)NC(C)C1CC2CCC1C2 (configuration not stated) | 7 | 4 | 1.2 | 5 | 94 | 97
N/C(=N\c1nc2c(c(=O)[nH]1)CCCC2)Nc1ccc(Oc2ccccc2)cc1 | 16 | 4 | 1.1 | 15 | 90 | 97
CCCNC(=S)N1CCC(C(=O)c2ccc3c(c2)OCCO3)CC1 | 23 | 2 | 1.3 | 18 | 86 | 97
Cc1nc2ccc(NC(=O)c3ccc(Cl)s3)cc2s1 | 7 | -51 | 2.2 | 111 | 102 | 146*
CCOC(=O)c1cc(CC)sc1NC(=O)c1cc(OC)c(OC)c(OC)c1 | 17 | 5 | 0.66 | 1 | 85 | 98
Cc1csc(SCc2nnc(-c3ccc(Cl)cc3)o2)n1 | -11 | -17 | 3.7* | 95 | 106 | 116
CC(=O)c1sc(Nc2nc3ccc(F)cc3s2)nc1C | -2 | -39 | 2.7 | 44 | 106 | 135*
O=C(NN=C1CCC(=NNC(=O)c2ccccn2)CC1)c1ccccn1 | -5 | -43 | 1.4 | 171* | 106 | 138*
CCOc1cc(Br)ccc1S(=O)(=O)NCc1ccccc1 | 14 | 3 | 1.4 | -1 | 93 | 97
O=C(N/N=C/c1c(Cl)cccc1Cl)c1cccc(F)c1 | 13 | -15 | 0.97 | 13 | 98 | 113
C/C(=N\Nc1cccc2cccnc12)c1ccc(N)cc1 | 9 | -14 | 2.3 | 198* | 101 | 111
O=C(/C=C/c1cccs1)Nc1ccncc1 | 4 | -9 | 1.7 | 13 | 95 | 108
CCN(CC)c1c([N+](=O)[O-])c(=O)oc2ccccc12 | -3 | -4 | 1.3 | 2 | 104 | 102
c1ccc(Nc2nc(-c3cccnc3)cs2)nc1 | 18 | -49 | 5* | 194* | 88 | 144*
COc1ccccc1-n1cnnc1SC(C)C(=O)Nc1ccc(NC(C)=O)cc1 (configuration not stated) | 4 | -1 | 0.99 | 3 | 98 | 101
S=c1nc(-c2ccc(Br)cc2)oc2c1CCCC2 | -22 | -15 | 1.5 | -5 | 122 | 114
CCCC(=O)N(CC(=O)Nc1sc(C)c(C)c1C(N)=O)Cc1ccccc1 | 13 | -6 | 1.1 | -18 | 94 | 104
CCN(CC)CC(=O)Nc1ccc(C)cc1Br | -11 | -4 | 1.3 | 13 | 111 | 104
COc1ccccc1NC(=O)/C=C/c1ccc2c(c1)OCO2 | 0 | -39 | 2.1 | 45 | 108 | 134*
COc1ccc(Oc2nc(OC)cc(OC)n2)cc1 | 3 | 1 | 0.94 | -18 | 101 | 99
COc1ccc(NC(=O)c2cccs2)cc1 | 2 | -40 | 3 | 66 | 102 | 140*
C/C(=N/OC(=O)C1CC1)c1cc(-c2ccc(Cl)cc2)no1 | -4 | -42 | 2.5 | 88 | 108 | 136*
CN(C#N)c1nc(Cl)nc(Nc2cccc(Cl)c2)n1 | -4 | 11 | 1.3 | 6 | 104 | 90
CCCOc1cccc(C(=O)Nc2ccc(Br)cc2F)c1 | -8 | -39 | 2.5 | 128 | 108 | 136*
CCN(CC)C(=O)c1cc(-c2ccc(Br)cc2)on1 | 12 | -52 | 3.3* | 74 | 90 | 147*
SMILES | STAT3 blocker | STAT1 blocker | NF-kB neuron act | APP 5'UTR act | STAT3 act | STAT1 activator
COCCn1c(C)cc(C(=O)COC(=O)c2c(C)nn(Cc3ccccc3)c2C)c1C | 8 | 7 | 0.88 | 8 | 97 | 93
CCc1ccc(C2CC(c3ccco3)=NN2S(C)(=O)=O)cc1 (configuration not stated) | 18 | -42 | 4.8* | 155* | 90 | 138*
COCC(=O)NNC(=O)c1ccccc1OC | -38 | 2 | 1 | 6 | 135* | 99
CC(=O)c1cnc(Nc2cccc(C)c2)s1 | 17 | -36 | 2.4 | 58 | 92 | 134*
CC1(C)CC(C(CC(=O)N2CCCC2)Cc2ccccc2)CCO1 (configuration not stated) | x | x | x | -5 | x | x
O=C(COC(=O)c1ccc(Cl)cc1O)NC(=O)C1CCCCC1 | 14 | 3 | 1.1 | -3 | 96 | 96
COc1ccc(C(=O)Nc2ccc(C3CC3(Cl)Cl)cc2)cc1 (configuration not stated) | 25 | -23 | x | 62 | 82 | 118
CSc1nsc(SCC(=O)Nc2ccc3c(c2)OCCO3)n1 | 5 | -15 | 4* | 141* | 97 | 114
CCOc1ccc(NC(=O)CCN2CCN(S(=O)(=O)c3ccc(Cl)cc3)CC2)cc1 | 3 | -5 | 1 | -1 | 103 | 104
O=[N+]([O-])c1ccccc1/C=N/NC1=NCCCCC1 | -17 | -36 | 2.1 | 37 | 114 | 133*
Cc1cc2c(c(SCC(=O)NCc3ccccc3Cl)n1)C(=O)OC2 | 6 | -1 | 1.1 | -8 | 100 | 103
CCn1nnnc1SCC(=O)Nc1ccc2c(c1)OCCO2 | -16 | -39 | 2.4 | 45 | 116 | 139*
Cc1cccc(/C(N)=N/OC(=O)c2cccs2)c1 | -7 | -44 | 6* | 237* | 106 | 140*
Cc1occc1C(=O)NNC(=O)c1ccccc1C(=O)O | -7 | -51 | 1.4 | 181* | 110 | 146*
COc1ccc(-c2nc(-c3ccncc3)no2)cc1OC | -16 | -32 | 1.1 | 78 | 117 | 132*
Cc1nn(-c2ccccn2)c2c1C(c1c(F)cccc1Cl)C1=C(N2)c2ccccc2C1=O (configuration not stated) | -4 | 12 | 1.3 | -2 | 108 | 89
COCCNC(=O)C(=O)N/N=C/c1ccccc1C(F)(F)F | 0 | -1 | 1.2 | 12 | 102 | 100
CN1CCN(CC(=O)N2c3ccccc3C(C)(c3ccccc3)CC2(C)C)CC1 (configuration not stated) | 11 | 7 | 6* | 11 | 93 | 93
COc1ccccc1C(=O)Nc1ccc2c3c(cccc13)CC2 | -2 | -36 | 1.5 | 48 | 99 | 132*
O=C(CC(=O)N/N=C\c1c(Cl)cccc1Cl)NCc1ccccc1 | 9 | 2 | 0.88 | 2 | 102 | 98
COc1ccc(-c2cc(-c3ccccc3)n[nH]2)c(O)c1 | 20 | -1 | 7.9* | 190* | 89 | 99
Cc1ccc(/C(N)=N/OC(=O)CSc2ccccc2)cc1 | 7 | -34 | 3.1 | 180* | 100 | 130*
Cc1csc(NC(=O)Nc2cccc(Cl)c2)n1 | -5 | -37 | 4.6* | 119 | 108 | 134*
C/C(=N\NC(=O)c1nn(C)cc1Br)c1cccc(NC(=O)c2ccncc2)c1 | 0 | -47 | 1.1 | 33 | 100 | 141*
CCOC(=O)c1n[nH]c2ccccc12 | 16 | -10 | 1.2 | 10 | 90 | 107
Clc1ccccc1CSc1cc2c(nn1)-c1ccccc1CC2 | -8 | -31 | 3.7* | 58 | 112 | 128
O=C(OCC(=O)c1c[nH]c2ccccc12)c1ccc([N+](=O)[O-])s1 | -34 | 13 | x | 2 | 135* | 87
CC(=O)c1sc(NC(=O)C2(F)C(F)(F)C(F)(F)C(F)(F)C(F)(F)C2(F)F)nc1C | 58* | 37* | 0.55 | -12 | 55 | 66

Bioassay records deposited in PubChem by several laboratories.
